From ChEMBL document CHEMBL1144937, “A specific mechanism of nonspecific inhibition” (J Med Chem, 2003)

What was measured:
[1] = target: Beta-lactamase (Escherichia coli K-12) (UniProt P00811); conditions: 30 uM
[2] = target: Beta-lactamase (Escherichia coli K-12) (UniProt P00811); assay: Percentage inhibition against beta-Lactamase in the presence of detergent 0.01% Triton X-100 was determined at a concentration of 20 uM
How it was run: (§1)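 AmpC β-lactamase (expressed and purified from E. coli) assayed in 50 mM KPi, pH 7.0, at room temperature. Enzyme and inhibitor were preincubated for 5 min before the nitrocefin substrate (200 μM) was added, and hydrolysis was followed kinetically. For the detergent lines, Triton X-100, made fresh daily as a 1% (v/v) stock in 50 mM KPi, was used at a final 0.01%.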

[3] = target: Beta-lactamase (Escherichia coli K-12) (UniProt P00811); assay: Percentage inhibition against beta-Lactamase in the absence of detergent Triton X-100 was determined at a concentration of 20 uM
How it was run: as §1

Beta-lactamase [4] = target: T1, Beta-lactamase (Escherichia coli K-12, UniProt P00811); assay: Inhibitory activity against Amp C beta-Lactamase
T1 sequence (P00811 whole entry): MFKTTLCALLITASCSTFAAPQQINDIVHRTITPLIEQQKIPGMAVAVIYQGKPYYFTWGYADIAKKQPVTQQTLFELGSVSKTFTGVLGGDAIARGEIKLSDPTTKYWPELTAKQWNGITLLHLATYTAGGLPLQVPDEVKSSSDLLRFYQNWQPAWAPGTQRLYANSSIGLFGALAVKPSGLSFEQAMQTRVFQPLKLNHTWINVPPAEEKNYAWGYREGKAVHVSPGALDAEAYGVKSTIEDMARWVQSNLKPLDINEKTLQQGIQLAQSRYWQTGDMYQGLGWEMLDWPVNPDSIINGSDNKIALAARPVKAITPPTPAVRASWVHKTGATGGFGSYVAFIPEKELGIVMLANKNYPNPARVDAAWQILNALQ

Beta-lactamase [5] = target: T1, Beta-lactamase; assay: Inhibitory activity against Beta-lactamase from DMSO stock was determined
[6] = target: Beta-lactamase (Escherichia coli K-12) (UniProt P00811); assay: Percentage inhibition against beta-Lactamase in the presence of detergent 0.01% Triton X-100 was determined at a concentration of 0.6 uM
How it was run: as §1

[7] = target: Beta-lactamase (Escherichia coli K-12) (UniProt P00811); assay: Percentage inhibition against beta-Lactamase in the absence of detergent Triton X-100 was determined at a concentration of 0.6 uM
How it was run: as §1

[8] = target: Beta-lactamase (Escherichia coli K-12) (UniProt P00811); assay: Percentage inhibition against beta-Lactamase in the presence of detergent 0.01% Triton X-100 was determined at a concentration of 25 uM
How it was run: (§2)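 AmpC β-lactamase (E. coli-expressed, purified) assayed in 50 mM KPi, pH 7.0, at room temperature. Enzyme and inhibitor preincubated 5 min before substrate addition. Inhibitors were typically diluted from 10 mM DMSO stocks into KPi. Where present, Triton X-100 was at 0.01% final, from a 1% (v/v) stock in 50 mM KPi freshly prepared daily.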

[9] = target: Beta-lactamase (Escherichia coli K-12) (UniProt P00811); assay: Percentage inhibition of Beta-lactamase at KPi (Potassium Phosphate) stock concentration of 5.9 uM
How it was run: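 Compound dissolved directly in 50 mM KPi with no DMSO, stock level set by UV–vis spectra correlated with DMSO-diluted solutions. Tested against AmpC β-lactamase in 50 mM KPi, pH 7.0, room temperature, with 5 min enzyme–inhibitor preincubation. Value reported as percent inhibition.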

[10] = target: Beta-lactamase (Escherichia coli K-12) (UniProt P00811); assay: Percentage inhibition against beta-Lactamase in the absence of detergent Triton X-100 was determined at a concentration of 25 uM
How it was run: as §2

[11] = target: Beta-lactamase (Escherichia coli K-12) (UniProt P00811); assay: Percentage inhibition against beta-Lactamase in the absence of detergent Triton X-100 was determined at a concentration of 5 uM
How it was run: as §2

[12] = target: Beta-lactamase (Escherichia coli K-12) (UniProt P00811); assay: Percentage inhibition against beta-Lactamase in the presence of detergent 0.01% Triton X-100 was determined at a concentration of 5 uM
How it was run: as §2

Beta-lactamase (Escherichia coli K-12), sequence (P00811 whole entry): as above

In the case of O=S(=O)(O)c1cc(O)c(/N=N/c2ccc3ccccc3c2O)c2ccccc12, the inhibition [1] is reported as 68%.

With Oc1ccc(/N=N/c2ccc(Br)cc2)cc1 the inhibition [2] was 10% and the inhibition [3] was 91%.

With COC(=O)C1=C(C)NC(C)=C(C(=O)OCCN(C)Cc2ccccc2)C1c1cccc([N+](=O)[O-])c1 (configuration not stated) [NICARDIPINE] the IC50 (Beta-lactamase [4]) was 20 µM and the IC50 (Beta-lactamase [5]) was 20 µM.

With Clc1ccc(CSC(Cn2ccnc2)c2ccc(Cl)cc2Cl)cc1 (configuration not stated) [SULCONAZOLE] the IC50 (Beta-lactamase [4]) was 14 µM.

With OB(O)c1cc2ccccc2s1 the inhibition [6] was 86% and the inhibition [7] was 87%.

Compound O=C1NCc2c1c1c3ccccc3[nH]c1c1[nH]c3ccccc3c21 [STAUROSPORINONE] has an inhibition [2] of 17%, an IC50 (Beta-lactamase [4]) of 8 µM and an inhibition [3] of 80%.

O=c1c(O)c(-c2ccc(O)c(O)c2)oc2cc(O)cc(O)c12 gave an inhibition [8] of 25%, an inhibition [9] of 43% and an inhibition [10] of 68%.

CC(=O)c1c(O)c(C)c(O)c(Cc2c(O)c3c(c(C(=O)/C=C/c4ccccc4)c2O)OC(C)(C)C=C3)c1O [ROTTLERIN] showed an inhibition [11] of 90%, an IC50 (Beta-lactamase [4]) of 1.2 µM and an inhibition [12] of 5%.
